# According to ChEMBL document CHEMBL1909539, “Reappraising the structures and distribution of metabolites from black aspergilli containing uncommon 2-benzyl-4H-pyran-4-one and 2-benzylpyridin-4(1H)-one systems” (J Nat Prod, 2011):
# Active and inactive are the calls of the source. The calls are words filed in the database; no cut-off is given here.
# Legend:
# Assay type in all cases: functional, organism-based
# Acinetobacter baumannii [1] = assay: Antibacterial activity against Acinetobacter baumannii ATCC 19606 at 100 ug/ml after 24 hrs; settings: ATCC 19606 = CIP 70.34 = JCM 6841
# Outline: (§1)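 Broth growth assay in 96-well plates with test compounds added from DMSO stocks (final DMSO 1%). OD600 was read after brief orbital shaking, then again after 24 h incubation at 37 °C in a humidified incubator. Activity was taken as the change in OD600 between the two readings.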
# Escherichia coli [2] = assay: Antibacterial activity against Escherichia coli ATCC 11775 at 100 ug/ml after 24 hrs; outline: as §1
# Klebsiella pneumoniae [3] = assay: Antibacterial activity against Klebsiella pneumoniae ATCC 51503 at 100 ug/ml after 24 hrs; outline: as §1
# Klebsiella pneumoniae [4] = assay: Antibacterial activity against Klebsiella pneumoniae ATCC 33495 at 100 ug/ml after 24 hrs; outline: as §1
# Pseudomonas aeruginosa = assay: Antibacterial activity against Pseudomonas aeruginosa ATCC 10145 at 100 ug/ml after 24 hrs; outline: as §1
# Candida albicans [5] = assay: Potentiation of antifungal activity of imidazole against Candida albicans ATCC 38245 by broth microdilution assay
# Burkholderia cepacia = assay: Antibacterial activity against Burkholderia cepacia ATCC 25608 at 100 ug/ml after 24 hrs; outline: as §1
# Staphylococcus aureus [6] = assay: Antibacterial activity against Staphylococcus aureus ATCC 25293 at 100 ug/ml after 24 hrs; outline: as §1
# Enterobacter cloacae = assay: Antibacterial activity against Enterobacter cloacae ATCC 13047 at 100 ug/ml after 24 hrs; outline: as §1
# Acinetobacter baumannii [7] = assay: Antibacterial activity against Acinetobacter baumannii ATCC BAA-1605 at 100 ug/ml after 24 hrs; outline: as §1
# [8] = test system: Staphylococcus epidermidis; assay: Antibacterial activity against Staphylococcus epidermidis ATCC 12228 at 100 ug/ml after 24 hrs; outline: as §1
# Staphylococcus aureus [9] = assay: Antibacterial activity against Staphylococcus aureus ATCC 700787 at 100 ug/ml after 24 hrs; outline: as §1
# Escherichia coli [10] = assay: Antibacterial activity against Escherichia coli ATCC 10798 at 100 ug/ml after 24 hrs; outline: as §1
# Candida albicans [11] = assay: Antifungal activity against Candida albicans ATCC 38245 at 100 ug/ml after 48 hrs
# Outline: (§2)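 Yeasts and Aspergillus cultures were dispensed into 96-well plates and compound in DMSO was added (1% DMSO final). Plates were shaken orbitally and OD600 was read at start. After 48 h at 37 °C, humidified, OD600 was read again, and activity was calculated as the change in optical density.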
# Aspergillus fumigatus [12] = assay: Antifungal activity against Aspergillus fumigatus NRRL A1100 at 100 ug/ml after 48 hrs; outline: as §2
# Candida parapsilosis = assay: Antifungal activity against Candida parapsilosis ATCC 12969 at 100 ug/ml after 48 hrs; outline: as §2
# Candida tropicalis = assay: Antifungal activity against Candida tropicalis ATCC 12968 at 100 ug/ml after 48 hrs; outline: as §2
# Aspergillus flavus [13] = assay: Antifungal activity against Aspergillus flavus NRRL A1120 at 100 ug/ml after 48 hrs; outline: as §2
# Pichia kudriavzevii [14] = assay: Antifungal activity against Candida krusei ATCC 27803 at 100 ug/ml after 48 hrs; outline: as §2
# Nakaseomyces glabratus = assay: Antifungal activity against Candida glabrata NRRL Y-65 at 100 ug/ml after 48 hrs; outline: as §2
# Aspergillus flavus [15] = assay: Antifungal activity against Aspergillus flavus NRRL A1120 at 10 ug/ml after 48 hrs; outline: as §2
# Pichia kudriavzevii [16] = assay: Antifungal activity against Candida krusei ATCC 27803 at 10 ug/ml after 48 hrs; outline: as §2
# Aspergillus fumigatus [17] = assay: Antifungal activity against Aspergillus fumigatus NRRL A1100 at 10 ug/ml after 48 hrs; outline: as §2
Compound,inhibition (Acinetobacter baumannii [1]),inhibition (Escherichia coli [2]),inhibition (Klebsiella pneumoniae [3]),inhibition (Klebsiella pneumoniae [4]),inhibition (Pseudomonas aeruginosa),Activity (Candida albicans [5]),inhibition (Burkholderia cepacia),inhibition (Staphylococcus aureus [6]),inhibition (Enterobacter cloacae),inhibition (Acinetobacter baumannii [7]),inhibition [8],inhibition (Staphylococcus aureus [9]),inhibition (Escherichia coli [10]),other results
C[C@@H](CC(=O)NC(=O)c1coc(Cc2ccccc2)cc1=O)C(=O)O,inactive,inactive,inactive,inactive,inactive,inactive,inactive,inactive,inactive,inactive,inactive,inactive,inactive,
NC(=O)c1cn(-c2ccc(F)cc2)c(Cc2ccccc2)cc1=O,inactive,inactive,inactive,inactive,inactive,,inactive,inactive,inactive,inactive,inactive,inactive,inactive,
C[C@@H](CC(=O)NC(=O)c1cn(-c2ccccc2)c(Cc2ccccc2)cc1=O)C(=O)O,inactive,inactive,inactive,inactive,inactive,,inactive,inactive,inactive,inactive,inactive,inactive,inactive,
COC(=O)[C@@H](C)CC(=O)NC(=O)c1coc(Cc2ccccc2)cc1=O,,,,,,inactive,,,,,,,,
NC(=O)c1coc(Cc2ccccc2)cc1=O,inactive,inactive,inactive,inactive,inactive,inactive,inactive,inactive,inactive,inactive,inactive,inactive,inactive,
COC(=O)c1coc(Cc2ccccc2)cc1=O,inactive,inactive,inactive,inactive,inactive,inactive,inactive,inactive,inactive,inactive,inactive,inactive,inactive,inhibition (Candida albicans [11]): Active; inhibition (Aspergillus fumigatus [12]): Active; inhibition (Candida parapsilosis): Active; inhibition (Candida tropicalis): Active; inhibition (Aspergillus flavus [13]): Active; inhibition (Pichia kudriavzevii [14]): Active; inhibition (Nakaseomyces glabratus): Active; inhibition (Aspergillus flavus [15]): Active
CCOC(=O)c1coc(-c2ccccc2)cc1=O,,,,,,,,,,,,,,inhibition (Candida albicans [11]): Active; inhibition (Aspergillus fumigatus [12]): Active; inhibition (Candida parapsilosis): Active; inhibition (Pichia kudriavzevii [16]): Active; inhibition (Candida tropicalis): Active; inhibition (Aspergillus fumigatus [17]): Active; inhibition (Aspergillus flavus [13]): Active; inhibition (Pichia kudriavzevii [14]): Active; inhibition (Nakaseomyces glabratus): Active; inhibition (Aspergillus flavus [15]): Active
